# Only some compounds are listed: those with a hit (about 2.2% of all), similar ones and a draw of the others.
# HNF4A DNA FP – change in binding of human HNF4A to DNA, primary screen, biochemical, fluorescence polarization, FITC-DNA. 1 h. AID 1224865, 2016. 0.3% of 360,000 active. activity change, % at 10 µM. Hepatocyte nuclear factor 4-alpha (Homo sapiens), P41235; in the data active means activity change above about 30%, passing the limit was not always enough
# Target sequence (P41235 whole entry, looked up): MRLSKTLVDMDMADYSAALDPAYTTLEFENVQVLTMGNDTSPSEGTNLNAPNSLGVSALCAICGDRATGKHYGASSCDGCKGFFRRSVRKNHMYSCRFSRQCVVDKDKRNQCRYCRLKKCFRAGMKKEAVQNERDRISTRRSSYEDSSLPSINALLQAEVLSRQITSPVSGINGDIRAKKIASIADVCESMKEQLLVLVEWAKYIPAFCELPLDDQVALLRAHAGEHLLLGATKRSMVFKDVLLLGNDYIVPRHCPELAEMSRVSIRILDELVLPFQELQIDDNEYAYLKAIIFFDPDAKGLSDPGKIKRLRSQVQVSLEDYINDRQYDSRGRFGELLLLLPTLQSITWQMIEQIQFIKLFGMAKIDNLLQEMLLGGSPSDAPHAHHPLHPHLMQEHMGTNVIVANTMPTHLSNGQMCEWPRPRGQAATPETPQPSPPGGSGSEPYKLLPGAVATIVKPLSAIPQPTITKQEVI
# Granule exo inh – LAMP-1 surface exposure blockers, TALL-104 cells – cell-based, flow cytometry, MLPCN library, primary screen; 0.66% of 360,000 active; inhibition, % at 10 µM; TALL-104 LAMP-1 surface exposure; cells stimulated with thapsigargin and PMA;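 active means inhibition above about 55%, limit read from the data; inconclusive means no clear call, values can overlap the other calls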
# Myeloid diff MLP – induction of myeloid progenitor differentiation, primary screen, cell-based, flow cytometry, MLPCN library; ER-HoxA9 myeloid progenitors, lysozyme-GFP differentiation; calls only at 10 µM; 1% of 360,000 active; AID 624256, 2012;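 active means normalized GFP-positive differentiation at or above the plate's own cutoff, the solvent-only control mean plus 3 SD; inconclusive means no clear call, values can overlap the other calls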;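 further: cells exposed to compound for four days before flow analysis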
# CSN deneddyl inh – inhibitors of CSN-mediated cullin deneddylation, primary screen, biochemical, fluorescence polarization, uHTS | COP9 signalosome complex subunit 5 (Homo sapiens), Q92905 | Purified CSN, SCF-Nedd8-OG deneddylation | inhibition, % at 12.5 µM | 0.38% of 360,000 active;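 active means pattern-corrected inhibition above about 35%, with an unprinted fluorescence ratio check between 0.5 and 1.5, limit read from the data, passing the limit was not always enough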;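 further: 0% = enzyme with substrate and 100% = substrate without enzyme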
#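 Material: purified human Csn5 enzyme expressed in HEK293T cells / Medium: Tris buffer pH 7.5, NaCl, DTT, Tween-20, trehalose, ovalbumin / Compound dosing: 12.5 µM single point / Schedule: 90 min incubation of compound, enzyme and substrate at room temperature / Signal: fluorescence polarization of the substrate / Control set: no-enzyme wells high, enzyme-with-substrate wells low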
# An asterisk follows results filed as active; i = inactive; ? = inconclusive; . = no result given; + = active, no number.
SMILES,HNF4A DNA FP,Granule exo inh,Myeloid diff MLP,CSN deneddyl inh
O=C(O)c1ccc(N=Cc2c(O)ccc3oc4c(c23)CCCC4)cc1,-5,8,i,0
CC1(C)NC(=O)N(CC(O)CN(c2cccc([N+](=O)[O-])c2)S(=O)(=O)c2ccccc2)C1=O (centres undefined),0,14,i,-2
COC(=O)[C@@H](Cc1ccccc1)NC(=O)Cn1cc(C)c(=O)[nH]c1=O,-5,12,i,-3
O=C(NCCS(=O)(=O)N1CCN(c2ccc(F)cc2)CC1)C12CC3CC(CC(C3)C1)C2,-3,-8,i,0
CCOc1cc(/C=N/NC(=O)c2nnn(-c3nonc3N)c2C)ccc1OCc1ccc(C)cc1,25,16,i,41*
Cc1ccc(-c2ccc(CCC(=O)O)n2-c2cccc(C(=O)O)c2)cc1,3,-2,i,1
CCCN(C(=O)CSc1nc(C2CC2)n(-c2ccccc2)n1)C1CCS(=O)(=O)C1 (centres undefined),2,0,i,-1
COC(=O)C(=Cc1ccc(-c2ccsc2C(=O)OC)o1)C(=O)OC,1,52,i,4
N=C1c2ccccc2CN1c1ccc(S(=O)(=O)N2CCCCC2)cc1,0,1,+,3
Cc1ccc2nc(N(CCN(C)C)C(=O)/C=C/c3cccs3)sc2c1,0,56*,i,0
Clc1cccc(Cc2c(C3CCCCC3)nc3ccc(Br)cn23)c1,2,-2,i,1
O=c1nc(Nc2ccc(OCc3ccccc3)cc2)sc2ncccc12,2,1,+,1
CNC(=O)c1ccc(-c2sc3nc(N4CCOCC4)c4c(c3c2N)CC(C)(C)OC4)o1,2,0,i,-1
COc1ccccc1N=Nc1c(O)[nH]c2ccc(Br)cc12,69,7,+,15
Cc1sc2nc3n(c(=O)c2c1C)CCCS3,9,-1,i,2
C(=Cc1c[nH]c2ccccc12)c1ccc2ccccc2n1,37*,-1,+,10
Cc1ccc(-c2csc3nc(-c4ccncc4)[nH]c(=O)c23)cc1,77*,-9,i,44*
CN1CCC(N(C)C(=O)/C(C#N)=C/c2ccccc2)CC1,-2,44,i,-1
CC(=O)C1CCC2C3CC(O)C4=CC(=O)CCC4(C)C3C(=O)CC12C (centres undefined),1,-5,+,3
COC(=O)N/N=C/c1cn(Cc2ccc(F)cc2)c2ccccc12,-4,-4,i,-4
COCCN(Cc1nc(C(c2ccccc2)c2ccccc2)no1)C(C)C,-4,-5,i,-4
O=C(CSc1nc2sc3c(c2c(=O)n1-c1ccccc1)CCCC3)N/N=C/c1ccccc1C(=O)O,-1,8,i,50*
O=C(Nc1cccc(-c2nc3cccnc3s2)c1)C1c2ccccc2Oc2ccccc21,47*,1,i,76*
CCN(CC)c1nc(C)c(C(=S)Nc2cc([N+](=O)[O-])ccc2Cl)s1,47*,-1,i,27
CS(=O)(=O)Cc1ccc(C(=O)NC2CCSc3ccccc32)cc1 (centres undefined),1,-15,i,-1
SMILES,HNF4A DNA FP,Granule exo inh,Myeloid diff MLP,CSN deneddyl inh
CC(C)Cn1c(N)c(C(=O)CSc2nc3ccccc3n2C)c(=O)n(C)c1=O,48*,0,i,-4
CC(C)N1C(=O)S/C(=C\c2ccc(-c3ccc(Cl)c(C(=O)O)c3)o2)C1=O,-1,-7,i,7
CS(=O)(=O)c1nc(S(=O)(=O)c2ccc(Cl)cc2)c(N2CCN(CCO)CC2)s1,0,-3,+,7
CCOC(=O)c1c(-c2ccc(OC)cc2)oc2ccc(OCC(N)=O)cc12,-1,31,i,1
O=C(NCCc1ccccc1)c1cccc(NC(=O)C2CCC2)c1,-4,-6,i,-1
O=C(Cn1ncc2c([nH]c3ccccc32)c1=O)Nc1ccc(CN2CCCCC2)cc1,6,-9,+,7
COC(=O)c1ccc(NC(=O)CSc2ccc(-c3ccccn3)nn2)cc1,1,3,i,1
COc1ccc(OC)c(S(=O)(=O)N2CCN(c3ccccc3)CC2)c1,1,0,i,3
COc1ccc(-c2cn3cc(C(F)(F)F)cc(Cl)c3n2)cc1,3,1,+,0
COc1ccccc1CCn1cnc(C)c1CC(C)C,3,-5,i,62*
Cc1cccc(N2CCN(CC(=O)Nc3ccc(S(=O)(=O)N4CCOCC4)cc3)CC2)c1C,-3,1,+,1
COCCN1C[C@@H](CO)O[C@@H](n2cnc3c(NC4CC4)ncnc32)C1,-4,3,i,4
COc1ccccc1NC(=O)Cn1nnc(-c2ccccc2NC(=O)c2cccs2)n1,0,26,i,37*
Cc1cc(C)c(C(=O)/C=C/c2ccco2)c(=O)[nH]1,-5,-3,+,1
O=c1[nH]c2cc3c(cc2cc1C(c1nnnn1C1CCCCC1)N1CCSCC1)OCCO3 (centres undefined),4,-1,i,37*
O=S(=O)(Nc1nc2ccccc2s1)c1ccc(Br)s1,11,2,+,6
COc1ccc(OC)c(NC(=O)COC(=O)CCc2nc3ccccc3c(=O)[nH]2)c1,-1,-1,i,3
CC1=C(C(=O)Nc2ccccc2)C(c2ccncc2)C(C#N)=C(SCC(=O)Nc2ccccc2)N1 (centres undefined),0,5,i,0
COc1ccc2[nH]c3c(=O)n(/N=C/c4ccc(OC)c(CN5CCCC5)c4)c(C)nc3c2c1,7,1,i,63*
COCCNC(=S)N/N=C/c1ccc(-c2ccc([N+](=O)[O-])cc2)o1,20,3,i,9
O=C(NNC(=O)c1ccc([N+](=O)[O-])o1)c1ccccc1,-2,1,+,0
CCOC(=O)CNC(=O)N1CCCC(C(=O)c2ccc3c(c2)OCO3)C1 (centres undefined),-1,4,+,-6
COC(=O)c1cc2sccc2n1CC(=O)N1CCCc2ccccc21,0,-2,i,3
NC1=NC(=O)/C(=C/c2ccc(OCC(=O)O)cc2)S1,2,-4,i,-1
Cc1cccc(NC(=O)COC(=O)CSc2ccccc2)c1C,-3,-5,i,0

# Screening results from PubChem BioAssay.
